{"source": "ChEMBL document CHEMBL4373657", "about": "“Derivatives of a new heterocyclic system - pyrano[3,4-c][1,2,4]triazolo[4,3-a]pyridines: synthesis, docking analysis and neurotropic activity” (Medchemcomm, 2019)", "key": {"Mus musculus [1]": {"system": "Mus musculus", "test": "Anticonvulsant activity in ip dosed mouse assessed as reduction in PTZ-induced clonic seizures administered 45 mins before PTZ stimulation", "type": "functional", "how_it_was_run": "(§1)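 Outbred mice (18–22 g), 8 per dose. Compounds given i.p. at 10–100 mg kg–1 as a carboxymethylcellulose/Tween-80 suspension, 45 min before s.c. pentylenetetrazole 90 mg kg–1; controls received emulsifier. Endpoint was prevention of clonic seizures. ED50 was derived by Litchfield–Wilcoxon probit analysis.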"}, "[2]": {"test": "Neurotoxicity in ip dosed mouse assessed as maximum tolerated dose by rotarod test", "type": "toxicity, organism-based", "conditions": "in vivo", "how_it_was_run": "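Mice given compounds i.p. at […] to 1800 mg/kg to establish the maximal tolerated dose.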"}, "Mus musculus [3]": {"system": "Mus musculus", "test": "Anticonvulsant activity in mouse assessed as MES-induced […] seizures at 10 to 100 mg/kg, ip administered 45 mins before electrical stimulation", "type": "functional, organism-based"}, "Mus musculus [4]": {"system": "Mus musculus", "test": "Anticonvulsant activity in mouse assessed as MES-induced tonic seizures at 10 to 100 mg/kg, ip administered 45 mins before electrical stimulation", "type": "functional, organism-based", "how_it_was_run": "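Mice, 8 per dose. Compounds given i.p. at 10, 25, 50, 75 or 100 mg kg–1 in carboxymethylcellulose/Tween-80 suspension, 45 min before maximal electroshock (50 mA, 0.2 s, 50 imp s–1); controls received emulsifier. Endpoint was prevention of the tonic-extensor phase.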"}, "Rattus norvegicus [5]": {"system": "Rattus norvegicus", "test": "Antianxiety activity in Wistar rat assessed as increase in number of sniffing cell examinations at 2 mg/kg, ip measured for 5 mins by open field test", "type": "functional, organism-based", "how_it_was_run": "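Male Wistar rats (120–140 g), 8 per group, dosed i.p. as suspension in carboxymethylcellulose with Tween-80; controls given emulsifier. Horizontal movements, rearings and sniffing of cells counted over 5 min in daylight with natural light.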"}, "Mus musculus [6]": {"system": "Mus musculus", "test": "Antianxiety activity in mouse assessed as time spent in closed arms at 2 mg/kg, ip measured for 5 mins by elevated plus maze test (reference value: 278.2 secs)", "type": "functional", "how_it_was_run": "(§2)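 Mice placed at the junction of a raised cruciform maze (two open, two closed opposed arms) facing an open arm. Entries into and time spent in each arm and the centre recorded for 5 min by video tracking and an observer. Compound given i.p. beforehand; controls given emulsifier; P ≤ 0.05.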"}, "Mus musculus [7]": {"system": "Mus musculus", "test": "Sedative activity in mouse assessed as time spent in center at 2 mg/kg, ip measured for 5 mins by elevated plus maze test (reference value: 21.8 secs)", "type": "functional", "how_it_was_run": "as §2"}, "Mus musculus [8]": {"system": "Mus musculus", "test": "Antianxiety activity in mouse assessed as increase in time spent in open arms at 2 mg/kg, ip measured for 5 mins by elevated plus maze test", "type": "functional", "how_it_was_run": "as §2"}, "Mus musculus [9]": {"system": "Mus musculus", "test": "Antidepressant activity in mouse assessed as latent period of first immobilization at 2 mg/kg, ip measured for 6 mins by forced swimming test (reference value: 92 secs)", "type": "functional", "how_it_was_run": "(§3)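 Mice swum in a glass cylinder (height 22 cm, diameter 14 cm) one-third filled with water, under natural light. Latency to first immobility, total immobility and total active swimming recorded over 6 min after i.p. dosing; controls given emulsifier.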"}, "Mus musculus [10]": {"system": "Mus musculus", "test": "Antidepressant activity in mouse assessed as total time of immobilization at 2 mg/kg, ip measured for 6 mins by forced swimming test (reference value: 81 secs)", "type": "functional", "how_it_was_run": "as §3"}, "Mus musculus [11]": {"system": "Mus musculus", "test": "Antidepressant activity in mouse assessed as total time of active swimming at 2 mg/kg, ip measured for 6 mins by forced swimming test (reference value: 282 secs)", "type": "functional", "how_it_was_run": "as §3"}, "Mus musculus [12]": {"system": "Mus musculus", "test": "Anticonvulsant activity in mouse assessed as proportion of animals displaying reduction in PTZ-induced clonic seizures at 200 mg/kg, ip administered 45 mins before PTZ stimulation relative to control", "type": "functional", "design": "scale not given: the % may be the effect or the level left"}, "[13]": {"test": "Neurotoxicity in mouse assessed as myorelaxation at 100 to 200 mg/kg, ip measured for 2 mins by rotarod test", "type": "toxicity, organism-based", "conditions": "in vivo", "how_it_was_run": "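Mice placed on a rubber-coated metal rod rotating at 5 rpm, dosed i.p. Count of animals able to stay on the rod for 2 min. TD50 derived by Litchfield–Wilcoxon probit analysis. Reference drugs given at effective anticonvulsant doses.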"}, "Mus musculus [14]": {"system": "Mus musculus", "test": "Anticonvulsant activity in mouse assessed as proportion of animals displaying reduction in PTZ-induced clonic seizures at 50 mg/kg, ip administered 45 mins before PTZ stimulation relative to control", "type": "functional", "design": "scale not given: the % may be the effect or the level left", "how_it_was_run": "as §1"}, "Mus musculus [15]": {"system": "Mus musculus", "test": "Anticonvulsant activity in mouse assessed as reduction in PTZ-induced clonic seizures at 25 mg/kg, ip administered 45 mins before PTZ stimulation", "type": "functional, organism-based", "how_it_was_run": "as §1"}, "[16]": {"test": "Neurotoxicity in ip dosed mouse assessed as myorelaxation measured for 2 mins by rotarod test", "type": "toxicity, organism-based", "conditions": "in vivo", "how_it_was_run": "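Mice were placed on a corrugated rubber-coated metal rod rotating at 5 rpm, and the number staying on for 2 min was counted. TD50 was derived by Litchfield–Wilcoxon probit analysis.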"}, "[17]": {"test": "Protection index, ratio of TD50 for neurotoxicity in ip dosed mouse to ED50 for anticonvulsant activity in ip dosed mouse", "type": "toxicity, organism-based", "conditions": "in vivo, read-out: Ratio TD50/ED50"}, "[18]": {"test": "Neurotoxicity in mouse assessed as motor coordination at 50 to 100 mg/kg, ip by rotarod test", "type": "toxicity, organism-based", "conditions": "in vivo", "how_it_was_run": "(§4)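 Mice dosed i.p. at 50–100 mg kg–1; reference drugs given at effective anticonvulsant doses. Mice were placed on a corrugated rubber-coated metal rod rotating at 5 rpm, and the number staying on for 2 min was counted. TD50 was derived by Litchfield–Wilcoxon probit analysis.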"}, "Rattus norvegicus [19]": {"system": "Rattus norvegicus", "test": "Antianxiety activity in Wistar rat assessed as horizontal movement of animals at 50 mg/kg, ip measured for 5 mins by open field test", "type": "functional, organism-based", "how_it_was_run": "(§5)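 Male Wistar rats (120–140 g), n = 8 per compound, control and reference. Single i.p. dose of 50 mg kg–1 as a suspension in methylcarboxycellulose with Tween-80; controls received emulsifier. Daytime, natural light. Over 5 min, horizontal movements, rearings (vertical movements) and cell sniffings were counted.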"}, "Rattus norvegicus [20]": {"system": "Rattus norvegicus", "test": "Antianxiety activity in Wistar rat assessed as vertical movement of animals at 50 mg/kg, ip measured for 5 mins by open field test", "type": "functional, organism-based", "how_it_was_run": "as §5"}, "Mus musculus [21]": {"system": "Mus musculus", "test": "Antianxiety activity in mouse assessed as time spent in closed arms at 50 mg/kg, ip measured for 5 mins by elevated plus maze test (reference value: 278.2 secs)", "type": "functional"}, "Rattus norvegicus [22]": {"system": "Rattus norvegicus", "test": "Antianxiety activity in Wistar rat assessed as increase in number of sniffing cell examinations at 50 mg/kg, ip measured for 5 mins by open field test", "type": "functional, organism-based", "how_it_was_run": "as §5"}, "Mus musculus [23]": {"system": "Mus musculus", "test": "Sedative activity in mouse assessed as time spent in center at 50 mg/kg, ip measured for 5 mins by elevated plus maze test (reference value: 21.8 secs)", "type": "functional"}, "Mus musculus [24]": {"system": "Mus musculus", "test": "Antianxiety activity in mouse assessed as increase in time spent in open arms at 50 mg/kg, ip measured for 5 mins by elevated plus maze test", "type": "functional"}, "Mus musculus [25]": {"system": "Mus musculus", "test": "Antidepressant activity in mouse assessed as latent period of first immobilization at 5 mg/kg, ip measured for 6 mins by forced swimming test (reference value: 92 secs)", "type": "functional", "how_it_was_run": "(§6)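 Each mouse swam in a glass container (22 cm high, 14 cm diameter) one-third filled with water, under natural light. Over 6 min, latency to first immobilization, total immobilization time and total active swimming time were recorded.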"}, "Mus musculus [26]": {"system": "Mus musculus", "test": "Antidepressant activity in mouse assessed as total time of immobilization at 5 mg/kg, ip measured for 6 mins by forced swimming test (reference value: 81 secs)", "type": "functional", "how_it_was_run": "as §6"}, "Mus musculus [27]": {"system": "Mus musculus", "test": "Antidepressant activity in mouse assessed as total time of active swimming at 5 mg/kg, ip measured for 6 mins by forced swimming test (reference value: 282 secs)", "type": "functional", "how_it_was_run": "as §6"}, "[28]": {"test": "Neurotoxicity in mouse assessed as myorelaxation at 50 to 100 mg/kg, ip measured for 2 mins by rotarod test", "type": "toxicity, organism-based", "conditions": "in vivo", "how_it_was_run": "as §4"}}, "note": "Calls of active or inactive are those of the source. The rule behind the calls is not given here.", "data": [{"compound": "CN1C(=O)CN=C(c2ccccc2)c2cc(Cl)ccc21", "note": "[DIAZEPAM]", "values": [{"measurement": "ED50", "setting": "Mus musculus [1]", "result": 0.5, "unit": "mg/kg"}, {"measurement": "MTD", "setting": "[2]", "result": 200, "unit": "mg/kg"}, {"measurement": "Activity", "setting": "Mus musculus [3]", "result": "inactive"}, {"measurement": "Activity", "setting": "Mus musculus [4]", "result": "inactive"}, {"measurement": "Activity", "setting": "Rattus norvegicus [5]", "result": "Active"}, {"measurement": "Time", "setting": "Mus musculus [6]", "result": 257.5, "unit": "s"}, {"measurement": "Time", "setting": "Mus musculus [7]", "result": 42.5, "unit": "s"}, {"measurement": "Time", "setting": "Mus musculus [8]", "result": 57, "unit": "s"}, {"measurement": "Time", "setting": "Mus musculus [9]", "result": 174, "unit": "s"}, {"measurement": "Time", "setting": "Mus musculus [10]", "result": 24, "unit": "s"}, {"measurement": "Time", "setting": "Mus musculus [11]", "result": 336, "unit": "s"}]}, {"compound": "CCC1(C)CC(=O)NC1=O", "note": "(stereo not given) [ETHOSUXIMIDE]", "values": [{"measurement": "Activity", "setting": "Mus musculus [12]", "result": 60, "unit": "%"}, {"measurement": "MTD", "setting": "[2]", "result": 1000, "unit": "mg/kg"}, {"measurement": "Activity", "setting": "Mus musculus [3]", "result": "inactive"}, {"measurement": "Activity", "setting": "Mus musculus [4]", "result": "inactive"}, {"measurement": "Activity", "setting": "[13]", "result": "Non-Toxic"}]}, {"compound": "Cc1ccc(Nc2c(C#N)c3c(c4nnc(SCC(=O)N(c5ccccc5)c5ccccc5)n24)COC(C)(C)C3)cc1", "values": [{"measurement": "ED50", "setting": "Mus musculus [1]", "result": 45, "unit": "mg/kg"}, {"measurement": "Activity", "setting": "Mus musculus [14]", "result": 60, "unit": "%"}, {"measurement": "anticonvulsant activity (active/inactive)", "setting": "Mus musculus [15]", "result": "Active"}, {"measurement": "TD50 at 2 min", "setting": "[16]", "result": 610, "unit": "mg/kg"}, {"measurement": "MTD", "setting": "[2]", "result": 1750, "unit": "mg/kg"}, {"measurement": "selectivity ratio", "setting": "[17]", "result": 13.5}, {"measurement": "Activity", "setting": "Mus musculus [3]", "result": "inactive"}, {"measurement": "Activity", "setting": "Mus musculus [4]", "result": "inactive"}, {"measurement": "Activity", "setting": "[18]", "result": "Non-Toxic"}, {"measurement": "Activity", "setting": "Rattus norvegicus [19]", "result": "inactive"}, {"measurement": "Activity", "setting": "Rattus norvegicus [20]", "result": "inactive"}, {"measurement": "Time", "setting": "Mus musculus [21]", "result": 242, "unit": "s"}, {"measurement": "Activity", "setting": "Rattus norvegicus [22]", "result": "Active"}, {"measurement": "Time", "setting": "Mus musculus [23]", "result": 58, "unit": "s"}, {"measurement": "Time", "setting": "Mus musculus [24]", "result": 6.2, "unit": "s"}, {"measurement": "Time", "setting": "Mus musculus [25]", "result": 129, "unit": "s"}, {"measurement": "Time", "setting": "Mus musculus [26]", "result": 106, "unit": "s"}, {"measurement": "Time", "setting": "Mus musculus [27]", "result": 254, "unit": "s"}, {"measurement": "Activity", "setting": "[28]", "result": "Non-Toxic"}]}]}
